Assay results as given in ChEMBL document CHEMBL1122803, “Folate antagonists. 22. Antimalarial and antibacterial effects of 2,4-diamino-6-quinazolinesulfonamides” (1984).

Tested on: Plasmodium berghei
Test: Antimalarial activity as survivor numbers at day 60 for drug-sensitive Plasmodium berghei infected mice (Mus musculus) after 72 hr
Type: functional
In short: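 Normal drug-sensitive P. berghei infection in mice. A single subcutaneous dose was given 72 h postinfection, dissolved or suspended in sesame or peanut oil. Groups were five animals (ten where indicated). Mice alive at 60 days postinfection were counted as "cured", without subinoculation confirmation. Toxic deaths on days 2–5 were recorded separately.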

Q: For `Nc1nc(N)c2cc(S(=O)(=O)c3ccc4ccccc4c3)ccc2n1`, which survivors at day 60 is on record?
A: 5
